Values belong to the compound of their own block, whether it stands above or below them. Activity calls are given as the source filed them. The rule behind the calls is not given here.
Key:
MCF7 = assay: Anticancer activity against human MCF-7 cells assessed as cell growth inhibition measured after 48 hrs by MTT assay; type: functional, cell-based; details: MCF7, 48 h
Procedure, shortened: (§1)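 MTT test on ATCC lines grown in RPMI with 10% FBS and antibiotic/antimycotic at 37 °C in 5% CO₂. Cells were seeded at 4 x 10^3/well and treated for 48 h at 2.5, 5, 10 and 20 µM, from DMSO stocks diluted in medium. MTT (10 mg/mL stock) was then added for 3 h and absorbance read at 540 nm. IC50 derived; three independent experiments.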

HepG2 = assay: Anticancer activity against human HepG2 cells assessed as cell growth inhibition measured after 48 hrs by MTT assay; type: functional, cell-based; details: HepG2, 48 h; procedure, shortened: as §1
HEK293 = assay: Cytotoxicity against human HEK293 cells assessed as cell growth inhibition measured after 48 hrs by MTT assay; type: cell-based; details: HEK293, 48 h; procedure, shortened: as §1
MDA-MB-231 [1] = assay: Anticancer activity against human MDA-MB-231 cells assessed as cell growth inhibition measured after 48 hrs by MTT assay; type: functional, cell-based; details: MDA-MB-231, 48 h; procedure, shortened: as §1
B16-F10 = assay: Anticancer activity against mouse B16-F10 cells assessed as cell growth inhibition measured after 48 hrs by MTT assay; type: functional, cell-based; details: B16-F10, 48 h; procedure, shortened: as §1
MDA-MB-231 [2] = assay: Induction of apoptosis in human MDA-MB-231 cells assessed as early apoptotic cells at 5 uM measured after 24 hrs by Annexin V-FITC/PI staining based flow cytometric analysis (reference value: 6.73 %); type: functional
MDA-MB-231 [3] = assay: Induction of cell cycle arrest in human MDA-MB-231 cells assessed as accumulation at G2/M phase at 20 uM measured after 24 hrs by PI staining based flow cytometry (reference value: 4.31 %); type: functional
MDA-MB-231 [4] = assay: Induction of cell cycle arrest in human MDA-MB-231 cells assessed as accumulation at G1/S phase at 5 uM measured after 24 hrs by PI staining based flow cytometry (reference value: 19.33 %); type: functional
MDA-MB-231 [5] = assay: Induction of apoptosis in human MDA-MB-231 cells assessed as early apoptotic cells at 10 uM measured after 24 hrs by Annexin V-FITC/PI staining based flow cytometric analysis (reference value: 6.73 %); type: functional
MDA-MB-231 [6] = assay: Induction of cell cycle arrest in human MDA-MB-231 cells assessed as accumulation at G0/G1 phase at 5 uM measured after 24 hrs by PI staining based flow cytometry (reference value: 76.36 %); type: functional
MDA-MB-231 [7] = assay: Induction of membrane disintegrity in human MDA-MB-231 cells assessed as increase in LDH release at 2.5 to 20 uM incubated for 48 hrs by LDH leakage assay; type: functional, cell-based; details: dose 2.5-20 µM
Procedure, shortened: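 Extracellular LDH kit assay. Cells were seeded at 4 x 10^3/well and treated 48 h at various concentrations. 20 µL of culture supernatant was assayed with absorbance at 450 nm. Results are expressed as % LDH leakage relative to untreated control cells; triplicate, mean ± SD.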

MDA-MB-231 [8] = assay: Induction of cell cycle arrest in human MDA-MB-231 cells assessed as accumulation at G1/S phase at 10 uM measured after 24 hrs by PI staining based flow cytometry (reference value: 19.33 %); type: functional
MDA-MB-231 [9] = assay: Induction of apoptosis in human MDA-MB-231 cells assessed as increase in caspase 2 activity at 5 to 20 uM pretreated for 48 hrs followed by VDVAD-pNA substrate addition for 2 hrs by colorimetric analysis; type: functional, cell-based; details: dose 5-20 µM, time 50.0 hrs
Procedure, shortened: (§2)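 Colorimetric caspase kit. MDA-MB-231 cells were cultured 24 h, then treated at 0, 5, 10 and 20 µM for 48 h. Lysates were mixed with reaction buffer containing 10 mM DTT. pNA substrate was added at 4 mM final (VDVAD for caspase-2, DEVD for caspase-3, VEID for caspase-6) and incubated 2 h at 37 °C. Absorbance read at 405 nm; triplicate, mean ± SD.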

MDA-MB-231 [10] = assay: Induction of apoptosis in human MDA-MB-231 cells assessed as late apoptotic cells at 20 uM measured after 24 hrs by Annexin V-FITC/PI staining based flow cytometric analysis; type: functional
MDA-MB-231 [11] = assay: Induction of apoptosis in human MDA-MB-231 cells assessed as increase in caspase 3 activity at 5 to 20 uM pretreated for 48 hrs followed by DEVD-pNA substrate addition for 2 hrs by colorimetric analysis; type: functional, cell-based; details: dose 5-20 µM, time 50.0 hrs; procedure, shortened: as §2
MDA-MB-231 [12] = assay: Induction of apoptosis in human MDA-MB-231 cells assessed as increase in caspase 6 activity at 5 to 20 uM pretreated for 48 hrs followed by VEID-pNA substrate addition for 2 hrs by colorimetric analysis; type: functional, cell-based; details: dose 5-20 µM, time 50.0 hrs; procedure, shortened: as §2
MDA-MB-231 [13] = assay: Induction of cell cycle arrest in human MDA-MB-231 cells assessed as accumulation at sub G0 phase at 20 uM measured after 24 hrs by PI staining based flow cytometry (reference value: 1.33 %); type: functional
MDA-MB-231 [14] = assay: Induction of cell cycle arrest in human MDA-MB-231 cells assessed as accumulation at sub G0 phase at 10 uM measured after 24 hrs by PI staining based flow cytometry (reference value: 1.33 %); type: functional
MDA-MB-231 [15] = assay: Induction of cell cycle arrest in human MDA-MB-231 cells assessed as accumulation at G2/M phase at 5 uM measured after 24 hrs by PI staining based flow cytometry (reference value: 4.31 %); type: functional
MDA-MB-231 [16] = assay: Induction of cell cycle arrest in human MDA-MB-231 cells assessed as accumulation at G1/S phase at 20 uM measured after 24 hrs by PI staining based flow cytometry (reference value: 19.33 %); type: functional
MDA-MB-231 [17] = assay: Induction of cell cycle arrest in human MDA-MB-231 cells assessed as accumulation at G0/G1 phase at 20 uM measured after 24 hrs by PI staining based flow cytometry (reference value: 76.36 %); type: functional
MDA-MB-231 [18] = assay: Induction of apoptosis in human MDA-MB-231 cells assessed as early apoptotic cells at 20 uM measured after 24 hrs by Annexin V-FITC/PI staining based flow cytometric analysis (reference value: 6.73 %); type: functional
MDA-MB-231 [19] = assay: Induction of apoptosis in human MDA-MB-231 cells assessed as late apoptotic cells at 10 uM measured after 24 hrs by Annexin V-FITC/PI staining based flow cytometric analysis; type: functional
MDA-MB-231 [20] = assay: Induction of cell cycle arrest in human MDA-MB-231 cells assessed as accumulation at G0/G1 phase at 10 uM measured after 24 hrs by PI staining based flow cytometry (reference value: 76.36 %); type: functional
MDA-MB-231 [21] = assay: Induction of apoptosis in human MDA-MB-231 cells assessed as increase in caspase 8 activity at 5 to 20 uM pretreated for 48 hrs followed by IETD-pNA substrate addition for 2 hrs by colorimetric analysis; type: functional, cell-based; details: dose 5-20 µM, time 50.0 hrs
MDA-MB-231 [22] = assay: Induction of cell cycle arrest in human MDA-MB-231 cells assessed as accumulation at sub G0 phase at 5 uM measured after 24 hrs by PI staining based flow cytometry (reference value: 1.33 %); type: functional
MDA-MB-231 [23] = assay: Induction of apoptosis in human MDA-MB-231 cells assessed as late apoptotic cells at 5 uM measured after 24 hrs by Annexin V-FITC/PI staining based flow cytometric analysis; type: functional
MDA-MB-231 [24] = assay: Induction of cell cycle arrest in human MDA-MB-231 cells assessed as accumulation at G2/M phase at 10 uM measured after 24 hrs by PI staining based flow cytometry (reference value: 4.31 %); type: functional
MDA-MB-231 [25] = assay: Induction of apoptosis in human MDA-MB-231 cells assessed as increase in caspase 9 activity at 5 to 20 uM pretreated for 48 hrs followed by LEHD-pNA substrate addition for 2 hrs by colorimetric analysis; type: functional, cell-based; details: dose 5-20 µM, time 50.0 hrs

IC50 (MCF7): 3.58 µM
IC50 (HepG2): 6.23 µM
IC50 (MDA-MB-231 [1]): 3.96 µM
IC50 (B16-F10): 3.35 µM
Compound: CCOC(=O)c1c(-c2cc(O)c3c(c2)C(=O)c2cccc(O)c2C3=O)nn(-c2ccc(OC(F)(F)F)cc2)c1C(=O)OCC
IC50 (HEK293): 9.76 µM

IC50 (MCF7): 0.87 µM
IC50 (HepG2): 3.35 µM
IC50 (MDA-MB-231 [1]): 4.46 µM
IC50 (B16-F10): 1.15 µM
Compound: CCOC(=O)c1c(-c2cc(O)c3c(c2)C(=O)c2cccc(O)c2C3=O)nn(-c2ccc(C(C)C)cc2)c1C(=O)OCC
IC50 (HEK293): 9.32 µM

IC50 (MCF7): 0.99 µM
IC50 (HepG2): 5.62 µM
IC50 (MDA-MB-231 [1]): 1.32 µM
IC50 (B16-F10): 9.57 µM
Compound: COC(=O)c1c(-c2cc(O)c3c(c2)C(=O)c2cccc(O)c2C3=O)nn(-c2ccc(C)cc2)c1C(=O)OC
Activity (MDA-MB-231 [2]): 38.3%
Activity (MDA-MB-231 [3]): 12.33%
Activity (MDA-MB-231 [4]): 36.97%
Activity (MDA-MB-231 [5]): 16.43%
Activity (MDA-MB-231 [6]): 57.25%
Activity (MDA-MB-231 [7]): Active
Activity (MDA-MB-231 [8]): 32.1%
Activity (MDA-MB-231 [9]): Active
Activity (MDA-MB-231 [10]): 71.81%
Activity (MDA-MB-231 [11]): Active
Activity (MDA-MB-231 [12]): Active
Activity (MDA-MB-231 [13]): 25.8%
Activity (MDA-MB-231 [14]): 8.2%
Activity (MDA-MB-231 [15]): 5.77%
Activity (MDA-MB-231 [16]): 17.85%
Activity (MDA-MB-231 [17]): 69.82%
IC50 (HEK293): 30.1 µM
Activity (MDA-MB-231 [18]): 12.47%
Activity (MDA-MB-231 [19]): 38.13%
Activity (MDA-MB-231 [20]): 63.3%
Activity (MDA-MB-231 [21]): Active
Activity (MDA-MB-231 [22]): 3.22%
Activity (MDA-MB-231 [23]): 19%
Activity (MDA-MB-231 [24]): 4.54%
Activity (MDA-MB-231 [25]): Active

IC50 (MCF7): 3.96 µM
IC50 (HepG2): 2.16 µM
IC50 (MDA-MB-231 [1]): 6.2 µM
IC50 (B16-F10): 3.9 µM
Compound: CCOC(=O)c1c(-c2cc(O)c3c(c2)C(=O)c2cccc(O)c2C3=O)nn(-c2ccc(Cl)cc2)c1C(=O)OCC
IC50 (HEK293): 1.09 µM
